Legend:
[1] = target: T1, Corticotropin-releasing factor receptor 1 (Homo sapiens, UniProt P34998); assay: Antagonist activity at human recombinant CRF1 receptor; assay type: functional
T1 sequence (P34998 whole entry): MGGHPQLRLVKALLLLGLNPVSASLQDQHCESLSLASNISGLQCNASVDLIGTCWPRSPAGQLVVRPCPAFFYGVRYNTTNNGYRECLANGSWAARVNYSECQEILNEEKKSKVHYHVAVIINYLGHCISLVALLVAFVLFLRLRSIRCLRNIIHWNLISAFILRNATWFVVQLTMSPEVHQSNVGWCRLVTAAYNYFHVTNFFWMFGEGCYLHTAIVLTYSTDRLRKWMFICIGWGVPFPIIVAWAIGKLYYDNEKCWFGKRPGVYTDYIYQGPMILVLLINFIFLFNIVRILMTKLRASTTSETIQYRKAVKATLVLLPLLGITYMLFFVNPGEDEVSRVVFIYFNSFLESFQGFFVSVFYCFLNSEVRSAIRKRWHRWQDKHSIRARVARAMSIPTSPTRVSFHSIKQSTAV

[2] = Metabolic stability in human liver microsome assessed as maximum bioavailability; assay type: ADME; conditions: liver microsomes, read-out: Max Achievable Bioavailability
Rattus norvegicus = assay: AUC (0 to 24 hrs) in rat at 10 mg/kg, po; assay type: ADME, organism-based, Plasma; set-up: time < 24 hr, dose 10 mg/kg, route oral; conditions: in vivo
In short: (§1)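 Rats were given a single oral dose of 10 mg/kg and followed for 24 h. Plasma exposure was expressed as AUC0–24 and oral bioavailability was determined. Brain and plasma levels were measured 1 h post-dose to give the brain/plasma ratio.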

[3] = Ratio of drug uptake in brain to plasma in rat at 10 mg/kg, po; assay type: ADME, organism-based; set-up: dose 10 mg/kg, route oral; conditions: brain and plasma, read-out: BPR; in short: as §1
[4] = Volume of distribution in rat at 5 mg/kg, iv after 72 hrs; assay type: ADME, organism-based; set-up: dose 5 mg/kg, route intravenous; conditions: in vivo
In short: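 Rats received a single intravenous dose of 5 mg/kg in a 72 h pharmacokinetic study. Clearance and volume of distribution at steady state (Vdss) were derived.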

Compound	Ki [1] [µM]	Fh [2] [%]	also measured
CCN(Cc1nc(C)no1)c1cc(C)nc2c(-c3ccc(OC)cc3C)c(C)nn12	0.00501	17	–
COc1ccc(-c2c(C)nn3c(NCc4nc(C)no4)cc(C)nc23)c(C)c1	0.0631	–	–
CCC(Nc1cc(C)nc2c(-c3ccc(OC)cc3C)c(C)nn12)c1nnc(C)o1 (stereo not given)	0.1	64	–
CC[C@H](Nc1cc(C)nc2c(-c3ccc(OC)cc3C)c(C)nn12)c1nc(C)no1 [VERUCERFONT]	–	–	AUC (Rattus norvegicus): 3130 ng·h/mL; Kp [3]: 1.6; Vd [4]: 7.5 L/kg
COc1ccc(-c2c(C)nn3c(NC(C)Cc4noc(C)n4)cc(C)nc23)c(C)c1 (stereo not given)	0.0794	26	–
COc1ccc(-c2c(C)nn3c(NC(C)Cc4nc(C)no4)cc(C)nc23)c(C)c1 (stereo not given)	0.0316	32	–
CCCN(CCC)c1cc(C)nc2c(-c3cnc(N(C)C)cc3C)c(C)nn12	–	17	–
CCC(Nc1cc(C)nc2c(-c3ccc(OC)cc3OC)c(C)nn12)c1nc(C)no1 (stereo not given)	0.0501	–	–
COc1ccc(-c2c(C)nn3c(NC(C)Cc4nnc(C)o4)cc(C)nc23)c(C)c1 (stereo not given)	0.251	–	–

Source: ChEMBL document CHEMBL1287801, “Discovery of NBI-77860/GSK561679, a potent corticotropin-releasing factor (CRF1) receptor antagonist with improved pharmacokinetic properties” (Bioorg Med Chem Lett, 2010)
